Shown are actives, neighbours in structure and some others; about 3.3% of the full set was active somewhere.
Xi reactivation: activators of inactive X chromosome reactivation, primary screen, imaging, XiGFP fibroblasts, GFP high-content imaging, set 2; XiGFP mouse fibroblasts, % GFP-positive cells imaging, 3 d; cells co-treated with 5-aza-dC sensitizer; scaled so ellipticine positive control = 100%; activation, % at 7.58 µM; hit rate 0.055% among 360,000;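 active = mean normalized replicate activation at least 10% and every replicate at or above 10%; inconclusive = only one of the two criteria met; inactive = mean below 10% and not all replicates reach 10%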;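 also: 0% = median of on-plate neutral control wells and 100% = ellipticine 6 µM median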
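Material: XiGFP fibroblasts, SV40-immortalized. Buffer or medium: DMEM plus 5-aza-dC sensitizer. Compound: single concentration per compound, delivered by pin transfer. Times: 3 days compound exposure. Controls: ellipticine 6 µM.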
DENV2 CPE rescue: inhibitors of DENV2 cytopathic effect, primary screen, cell-based, plate reader, single concentration; CPE inhibition, % at 9.99 µM; hit rate 1.7% among 350,000; DENV2-infected cells, cytopathic effect rescue; AID 651640, 2012; in the data active = CPE inhibition above about 20%, passing the limit was not always enough; inconclusive = no clear call, values can overlap the other calls; tested in BHK-21 cells;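 also: 0% = median of neutral control wells and 100% = median of positive control wells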
FGF22 binding: binders of human FGF22 protein, primary screen, FGF22 synaptogenesis inhibitor project, biophysical, thermal shift, single point; Fibroblast growth factor 22 (Homo sapiens), Q9HCT0; recombinant FGF22 thermal shift, SYPRO orange fluorescence; percent of sucrose octasulfate shift, DMSO zero; activity (Tm shift, normalised), % at 9.99 µM; hit rate 1.5% among 340,000;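 active = mean Tm shift, scaled 0 neutral to 100 positive control, at about 1.3% or above, every replicate too, limit read from the data; inconclusive = no clear call, values can overlap the other calls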
E-selectin induc: E-selectin induction in HUVECs, primary screen, imaging, HUVEC, immunofluorescence imaging, single point. normalized: neutral wells 0, TNF-alpha wells 100. P16581. activation, % at 7.58 µM. hit rate 0.37% among 260,000;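 active = mean E-selectin-positive cell signal at least 10% of the positive control, reached in at least 60% of replicates, without over 20% cell loss; inconclusive = no rule given, readout overlaps actives, possibly toxicity-flagged; inactive = the rest, including those meeting only one limit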
Target sequence (P16581 whole entry, looked up): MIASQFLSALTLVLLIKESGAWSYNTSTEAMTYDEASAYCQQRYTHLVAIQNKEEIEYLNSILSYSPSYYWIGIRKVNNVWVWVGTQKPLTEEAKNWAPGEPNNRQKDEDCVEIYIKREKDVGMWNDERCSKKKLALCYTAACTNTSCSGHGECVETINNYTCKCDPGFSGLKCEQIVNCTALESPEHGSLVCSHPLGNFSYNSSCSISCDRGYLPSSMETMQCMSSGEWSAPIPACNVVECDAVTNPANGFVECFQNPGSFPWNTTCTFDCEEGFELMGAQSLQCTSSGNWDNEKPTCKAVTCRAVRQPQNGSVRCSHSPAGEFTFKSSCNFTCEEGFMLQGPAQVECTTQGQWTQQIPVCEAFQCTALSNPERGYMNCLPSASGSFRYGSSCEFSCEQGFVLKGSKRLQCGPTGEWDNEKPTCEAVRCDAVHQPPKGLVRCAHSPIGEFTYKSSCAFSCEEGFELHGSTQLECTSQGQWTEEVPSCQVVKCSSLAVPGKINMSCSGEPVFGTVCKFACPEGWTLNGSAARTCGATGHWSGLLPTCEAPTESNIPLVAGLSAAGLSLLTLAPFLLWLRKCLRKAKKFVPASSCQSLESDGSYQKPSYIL
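Read-out: % PE-positive cells | Test system: HUVEC | Doses: One compound dose added by pin transfer | Buffer or medium: EGM-2 over gelatin coat | Signal: Immunofluorescence imaging | Benchmarks: TNF-alpha, DMSO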
C2C12 statin: suppressors of statin myotoxicity in C2C12 myotubes, primary screen, cell-based, single point, plate reader | C2C12 myotubes + simvastatin, ATP luminescence, 48 h; scaled: DMSO 0, geranylgeraniol control 100 | rescue of ATP level, % at 7.49 µM | hit rate 0.78% among 330,000;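 active = mean ATP rescue above about 67%, or every replicate alone reaching that limit, limit read from the data, passing the limit was not always enough; inconclusive = no clear call, values can overlap the other calls; inactive = mean under the limit and some replicate under it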;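 also: myotubes were challenged with 10 µM simvastatin during compound exposure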
PglD DTNB: C. jejuni PglD acetyltransferase inhibitors, primary screen, biochemical, DTNB colorimetric, single point. UDP-N-acetylbacillosamine N-acetyltransferase PglD (Campylobacter jejuni). purified PglD enzyme, DTNB colorimetric CoA detection. inhibition, % at 12.5 µM. hit rate 0.098% among 360,000. AID 602405, 2012; in the data active = inhibition above about 16%, passing the limit was not always enough; inconclusive = no clear call, values can overlap the other calls
Numbers without * were called inactive.

Screening O=C(Oc1ccccc1C(=O)Oc1ccccc1)c1cccnc1 returned Xi reactivation 0, DENV2 CPE rescue 5, FGF22 binding 43* and E-selectin induc -1.
CC(C)c1cn(CC[C@H]2CC[C@@H](NC(=O)C3CC3)[C@H](CO)O2)nn1 was read as Xi reactivation 0, DENV2 CPE rescue -2, FGF22 binding 0, E-selectin induc 0, C2C12 statin -8 and PglD DTNB -6.
O=C1CS/C(=N/N=C/c2ccccc2OS(=O)(=O)c2ccccc2)N1 was read as Xi reactivation 0 and C2C12 statin -13.
Screening Cc1cccc(OCCn2c(=O)n(C)c3ccccc32)c1 returned Xi reactivation 0, DENV2 CPE rescue 69*, FGF22 binding 0, E-selectin induc -1, C2C12 statin 19 and PglD DTNB 0.
Screening O=c1c2ccccc2sn1-c1ccc(S(=O)(=O)N2CCCCC2)cc1 returned C2C12 statin 17 and PglD DTNB -3.
Screening C#CCOCCOCCOCCNc1nc(N2CCOCC2)nc(N2CCN(C(=O)CCCCCCCCCCNC(=O)[C@@H]([C@H](C)CC)n3cc(CCCCCN)nn3)CC2)n1 returned Xi reactivation 0, DENV2 CPE rescue -6, FGF22 binding 0, E-selectin induc 0, C2C12 statin 99* and PglD DTNB -1.
`C[C@@H]1CN([C@@H](C)CO)C(=O)Cc2cc(NC(=O)Nc3ccc(F)cc3)ccc2O[C@H]1CN(C)Cc1ccc(C(=O)O)cc1` gave Xi reactivation 0, DENV2 CPE rescue 6, FGF22 binding 0, E-selectin induc 55*, C2C12 statin 1 and PglD DTNB -2.
`Cc1ccc(C(=O)N(c2ccccn2)C(C)c2ccco2)cc1C` (stereo not given) gave C2C12 statin 123* and PglD DTNB 6.
For CCOC(=O)N1CCN(C(=O)C2CCN(S(=O)(=O)c3ccc(C)cc3)CC2)CC1 the results were C2C12 statin 19 and PglD DTNB -7.
`Nc1cccc(Oc2c(F)c(F)c(Oc3cccc(N)c3)c(F)c2F)c1` gave Xi reactivation 0, DENV2 CPE rescue 9, FGF22 binding 0, E-selectin induc 12 and PglD DTNB 7.
O=C(Nc1ccnn1C1CCN(CC(O)CO)CC1)C1CCCC1 (stereo not given) was read as Xi reactivation 0, DENV2 CPE rescue 71*, FGF22 binding 0, E-selectin induc 0, C2C12 statin -14 and PglD DTNB -5.
`O=C(CC1CC1)N1CC2(C1)[C@H](c1ccccc1)[C@@H](CO)N2Cc1ccccc1` gave Xi reactivation 0, DENV2 CPE rescue 2, FGF22 binding 0 and E-selectin induc 0.
Screening COc1ccccc1C(=O)N1CCC(C(=O)c2ccc(F)cc2)CC1 returned C2C12 statin 84* and PglD DTNB 0.
Screening O=C(/C=C/c1ccccc1Cl)Nc1cccc(O)c1 returned Xi reactivation 0, DENV2 CPE rescue 7, FGF22 binding 1 and E-selectin induc 8.
`C[C@@H]1CN([C@@H](C)CO)C(=O)Cc2cc(NS(=O)(=O)c3cn(C)cn3)ccc2O[C@H]1CN(C)S(=O)(=O)c1ccccc1` gave Xi reactivation -1, DENV2 CPE rescue -4, FGF22 binding 0, E-selectin induc 0, C2C12 statin -30 and PglD DTNB 1.
Screening COc1ccc(NC(=O)Nc2cccc3c2O[C@@H](CN(C)C)[C@H](C)CN([C@H](C)CO)C3=O)cc1 returned Xi reactivation 0, DENV2 CPE rescue 1, FGF22 binding 0, C2C12 statin 17 and PglD DTNB 4.
For Cc1c(C(Nc2ccccn2)c2ccccc2)c(=O)n(-c2ccccc2)n1C (stereo not given) the results were C2C12 statin 81*.
CC(C)NC(=O)Nc1ccc2c(c1)CC(=O)N(C)C[C@H](C)[C@H](CN(C)C)O2 was read as Xi reactivation 0.
CO[C@@H]1CN(C)C(=O)c2ccc(NC(=O)Nc3cc(F)ccc3F)cc2OC[C@H](C)N(C(=O)c2ccccn2)C[C@H]1C was read as Xi reactivation 0, DENV2 CPE rescue 26*, FGF22 binding 0, E-selectin induc 0, C2C12 statin -1 and PglD DTNB 1.
Screening CN1C(=O)c2cc(NS(C)(=O)=O)ccc2OC[C@@H]2O[C@@H](CC(=O)O)CC[C@@H]21 returned Xi reactivation 0, DENV2 CPE rescue -9, FGF22 binding 0, E-selectin induc 0, C2C12 statin -66 and PglD DTNB 18.
`O=C(NN1C(=O)NC2(CCCCC2)C1=O)c1cc(F)cc(F)c1` gave Xi reactivation 0, DENV2 CPE rescue 32*, FGF22 binding 0, E-selectin induc 15, C2C12 statin 1 and PglD DTNB 4.
Screening COc1ccc([C@H]2CC(=O)C=C(c3ccc4cc[nH]c4c3)C2)cc1 returned Xi reactivation 1, DENV2 CPE rescue 66*, FGF22 binding 0, E-selectin induc 0, C2C12 statin -7 and PglD DTNB 9.
Brc1ccc(-c2nn3c(Cc4ccccc4)nnc3s2)o1 was read as C2C12 statin 72* and PglD DTNB 3.
Screening COc1ccc(C(=O)c2[nH]c(N)c(C(=O)NCCc3c[nH]c4ccccc34)c2-c2ccc(Cl)cc2)cc1 returned Xi reactivation 0, DENV2 CPE rescue 11, FGF22 binding 0 and E-selectin induc 0.

Compound activity: PubChem BioAssay, Broad Institute
